Laboratory results published in the EternaBench riboswitch data.

System: MS2 coat protein
Test: apparent Kd, MS2 coat protein; higher = weaker binding; RNA-MaP array; FMN 200 µM where present
Summary of the method: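 The apparent Kd is reported as the median of filtered per-cluster binding-curve fits. To get these curves, designs transcribed by stalled E. coli RNA polymerase on Illumina sequencing-chip clusters were titrated with SNAP-549-labelled MS2 coat protein from 0.7 or 1.5 nM, doubling to 3 µM. Titrations were run without and then with constant ligand in 100 mM Tris-HCl pH 7.5, 80 mM KCl, 4 mM MgCl2, BSA, DTT, yeast tRNA and Tween-20, and green signal was normalised to red-channel RNA signal and control-cluster median Fmax.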

[1] = designed as: OFF switch for flavin mononucleotide, no ligand
[2] = ligand present: flavin mononucleotide, designed as: OFF switch for flavin mononucleotide
[3] = designed as: ON switch for flavin mononucleotide, no ligand
[4] = ligand present: flavin mononucleotide, designed as: ON switch for flavin mononucleotide

With “AAUAUAAGAGCUGGACUCAAAAGAACAUGAGGAUCACCCAUGUAGGAUAUCAGCACGAUAAGUGCUGAGAAGGACAACCAGCUC” the “apparent Kd” value [1] was 14.4 nM and the “apparent Kd” value [2] was 15.2 nM.
For “AAUAUAAGAGCUGGUACUCAAAGAACAUGAGGAUCACCCAUGUAGGAUAUCAGCACGAUAAGUGCUGAGAAGGACAUCCAGCUC”, the “apparent Kd” value [1] was 15.8 nM and the “apparent Kd” value [2] was 15.9 nM.
“AAUAUAAUAAGAGCUGGAAAUAAAACAUGAGGAUCACCCAUGUAGGAUAUCAGCACGAUAAGUGCUGAGAAGGACAACCAGCUC” was tested, and the “apparent Kd” value [1] was 14 nM and the “apparent Kd” value [2] was 15.1 nM.
“AAUAUAGAGCUGGUCUCAAAAUAAACAUGAGGAUCACCCAUGUAGGAUAUCAGCACGAUAAGUGCUGAGAAGGACAUCCAGCUC” was tested, and the “apparent Kd” value [1] was 16.3 nM and the “apparent Kd” value [2] was 18.4 nM.
With “AAUAUGAGCUGGAAUAAAACCUGAACAUGAGGAUCACCCAUGUAGGAUAUCAGCACGAUAAGUGCUGAGAAGGACAACCAGCUC” the “apparent Kd” value [1] was 14 nM and the “apparent Kd” value [2] was 14.6 nM.
In the case of “AAUAUGAGCUGGAAUAAACUCAAAACAUGAGGAUCACCCAUGUAGGAUAUCAGCACGAUAAGUGCUGAGAAGGACAACCAGCUC”, the “apparent Kd” value [1] is reported as 13.8 nM and the “apparent Kd” value [2] is reported as 15.5 nM.
With “AAUAUGAGCUGGUUUAAAACCUAAACAUGAGGAUCACCCAUGUAGGAUAUCAGCACGAUAAGUGCUGAGAAGGACAUCCAGCUC” the “apparent Kd” value [1] was 15 nM and the “apparent Kd” value [2] was 14.7 nM.
For “AAUAUGUUGCAGAAGGCUAUAUUUUUUUAGUACCUCAUGACAUGAGGAUCACCCAUGUUUUUGUUGGAGGAUAUGCAAUAUAUU”, the “apparent Kd” value [1] was 8.07 nM and the “apparent Kd” value [2] was 7.56 nM.
With “AAUAUGUUGCAGAAGGUUAUAUUUUUUUAGUACCUCAUGACAUGAGGAUCACCCAUGUUUUUGUUGAAGGAUAUGCAAUAUAUU” the “apparent Kd” value [1] was 17.1 nM and the “apparent Kd” value [2] was 14.3 nM.
“AAUCAACGAAUACCAGGGCAUUAAUGAGAAGGCCAAUCACAUGAGGAUCACCCAUGUACGAGAGUGGAGGAUAUCAGUGGGCCG” was tested, and the “apparent Kd” value [3] was 111 nM and the “apparent Kd” value [4] was 11.3 nM.
In the case of “AAUCCACAUGAGGAUCACCCAUGUCAGGAUAUCGCGCGCGCGUUUUCGGUCUCGCGCGCGAGAAGGGACGGCUG”, the “apparent Kd” value [1] is reported as 24 nM and the “apparent Kd” value [2] is reported as 48.2 nM.
For “AAUGAGCAGUAGAAGGCAUGUCUACGGACAUGAGGAUCACCCAUGUUGUGAAUCCGAAAGGAGCAUGAGGAUAUACUGCUCUAA”, the “apparent Kd” value [3] was 70.7 nM and the “apparent Kd” value [4] was 14.7 nM.
In the case of “AAUGGGCAGCAGAAGGCAUGUCAUAAGACAUGAGGAUCACCCAUGUAGUUAAGGCGAAAGCCGCAUGAGGAUAUGCUGCCCUAA”, the “apparent Kd” value [3] is reported as 66 nM and the “apparent Kd” value [4] is reported as 6.71 nM.
For “AAUGUCUGAGGAUAUCGUUUUUUGUACAUGAGGAUCACCCAUGUCCAAUUUUGUAUAUUACGAGAAGGCAGUGGAA”, the “apparent Kd” value [1] was 14.9 nM and the “apparent Kd” value [2] was 22.4 nM.
In the case of “AAUGUCUGAGGAUAUCGUUUUUUGUACAUGAGGAUCACCCAUGUUUUAUUUUGUAUAUUACGAGAAGGCAGUGGAA”, the “apparent Kd” value [1] is reported as 24.1 nM and the “apparent Kd” value [2] is reported as 18.5 nM.
In the case of “AAUGUGUGUGGAGGAUAUAUAACAUGACAACAAACACAUACAUGAGGAUCACCCAUGUCCCAUGUAUAGAAGGCCAUAUAUAUA”, the “apparent Kd” value [3] is reported as 662 nM and the “apparent Kd” value [4] is reported as 618 nM.
For “AAUUAAGAUCUAGGAUAUCACGUCGAUUAGACGUGAGAAGGAGAUCAUAACAUGAGGAUCACCCAUGUAUUACAUGAAUUAAUU”, the “apparent Kd” value [3] was 28 nM and the “apparent Kd” value [4] was 25.9 nM.
With “AAUUAAUUGUAGAAGGUACUUAAUUAUGUUAUGUAAGGAUAUACGUAAUUAUUACGACAUGUAUGACAUGAGGAUCACCCAUGU” the “apparent Kd” value [3] was 7.72 nM and the “apparent Kd” value [4] was 7.82 nM.
In the case of “AAUUACAGAGGAUAUGCGCGGUAAAACAUGAGGAUCACCCAUGUGAUACCUGCAUGACCGGCAGAAGGCUGCGUUU”, the “apparent Kd” value [1] is reported as 22.3 nM and the “apparent Kd” value [2] is reported as 108 nM.
For “AAUUAUAUGUAGAAGGUACUAACAUAUGUGUUGUAAGGAUAUACCAAAUUAUUAGUUAUCAAGUUACAUGAGGAUCACCCAUGU”, the “apparent Kd” value [3] was 12.3 nM and the “apparent Kd” value [4] was 7.36 nM.
For “AAUUAUUUACAGAAGGAGUAAGAUUAUGUAUUACUAGGAUAUGUAAACAUGAGGAUCACCCAUGUGUUUGUAGGUUUUUUAUGU”, the “apparent Kd” value [1] was 13.4 nM and the “apparent Kd” value [2] was 7.79 nM.
In the case of “AAUUAUUUAUGAGGAUAUUGUGGUGAAACACCACAAGAAGGCAUGAUACACAUGAGGAUCACCCAUGUGAGCCUGAUGCAUAUA”, the “apparent Kd” value [1] is reported as 17.2 nM and the “apparent Kd” value [2] is reported as 28.4 nM.
With “AAUUAUUUUUGAGGAUAUGGUGGUGAAACACCACCAGAAGGCGGAAUAAACAUGAGGAUCACCCAUGUGAGCCUGAUGCUUAUG” the “apparent Kd” value [1] was 21.3 nM and the “apparent Kd” value [2] was 40.5 nM.
“AAUUCAAACAGAGGAUAUUGUUUAUCUCUAUUGCAAGAAGGCUGAUCUUACUACCCACUUAUGAAACAUGAGGAUCACCCAUGU” was tested, and the “apparent Kd” value [3] was 34.6 nM and the “apparent Kd” value [4] was 30.1 nM.
With “AAUUCGUCAGGAUAUGCAUGUAAUUGUUACAUUUCGCCGUUGCAGAAGGGACAUGAGGAUCACCCAUGUAAGUC” the “apparent Kd” value [1] was 32.8 nM and the “apparent Kd” value [2] was 34.9 nM.
In the case of “AAUUGGAUCCAGAAGGCAUGGACGACCCGUCAAAUUAACAUGAGGAUCACCCAUGUCAAAAGACAUGAGGAUAUGGAUCCUAAA”, the “apparent Kd” value [3] is reported as 869 nM and the “apparent Kd” value [4] is reported as 28.4 nM.
“AAUUUGUGAAAAUUACAUGAGGAUCACCCAUGUUAGGGAAUGCAGGAUAUGUGGUUUAUUAUUUUACAGAAGGGCAAUAAUUUU” was tested, and the “apparent Kd” value [3] was 95.9 nM and the “apparent Kd” value [4] was 53.6 nM.
